Assay outcomes deposited in PubChem by several laboratories.
Sampled rows, rich in hits. Any-hit rate of the full collection: about 1.7%.
CSN deneddyl inh: inhibitors of CSN-mediated cullin deneddylation, primary screen, biochemical, fluorescence polarization, uHTS; COP9 signalosome complex subunit 5 (Homo sapiens), Q92905; Purified CSN, SCF-Nedd8-OG deneddylation; inhibition, % at 12.5 µM; 360,000 tested, 0.38% active; AID 651999, 2013;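 active means pattern-corrected inhibition above about 35%, with an unprinted fluorescence ratio check between 0.5 and 1.5, limit read from the data, passing the limit was not always enough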;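 further: 0% = enzyme with substrate and 100% = substrate without enzyme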
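Schedule: reaction 90 min, room temperature / Assay system: HEK293T-derived human Csn5 enzyme / Input: Csn5 at 0.24 nM final / Measure: inhibition of Csn5 cleavage, % / Control set: substrate-only high control, full reaction low control / Technique: fluorescence polarization of the substrate / Buffer or medium: Tris/NaCl/DTT buffer, pH 7.5 / Reagent: SCFSkp2-Nedd8OG substrate at 10 nM final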
IDE inh: human IDE inhibitors in live cells, primary screen, fluorescence polarization, HEK cells, FAbetaB substrate; FAbetaB cleavage; AID 434962, 2010; Insulin-degrading enzyme (Homo sapiens), P14735; 320,000 tested, 0.41% active; inhibition, % at 5.59 µM;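 active means percent inhibition above the average of all tested compounds plus 3 SD, set per screening campaign, cut at about 16% in these data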;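 further: IDE supplied by intact live HEK cells; FP after avidin binding of uncleaved biotin substrate so inhibition keeps polarization high; 0% = DMSO wells and 100% = 60 µM reference IDE inhibitor Ii1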
HNF4A DNA FP: change in binding of human HNF4A to DNA, primary screen, biochemical, fluorescence polarization, FITC-DNA; Hepatocyte nuclear factor 4-alpha (Homo sapiens), P41235; 1 h; activity change, % at 10 µM; 360,000 tested, 0.3% active; in the data active means activity change above about 30%, passing the limit was not always enough
Rpn11 inh: Rpn11 (PSMD14) deubiquitinase inhibitors, primary screen, biochemical, fluorescence polarization, uHTS. 26S proteasome non-ATPase regulatory subunit 14 (Homo sapiens), O00487. human 26S proteasome, Ub4-pepOG fluorescence polarization; 20S core pre-blocked with epoxomicin. calls only at 20 µM. 360,000 tested, 0.59% active;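 active means inhibition at 20 µM, scaled to each plate's controls, above about 33%, limit read from the data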
IDE cell activ: human IDE activators in live cells, primary screen, fluorescence polarization, HEK cells, FAbeta-B substrate. AID 493087, 2011. FAbeta-B cleavage; 0% vehicle, 100% cell-free pure enzyme wells. 340,000 tested, 0.073% active. Insulin-degrading enzyme (Homo sapiens), P14735. activation, % at 5.96 µM;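 active means activation above the mean of all tested compounds plus 3 SD, set per screening campaign, cut at about 17% in these data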
TPT1 inh: Candida albicans TPT1 enzyme inhibitors, primary screen, biochemical, fluorescence polarization; inhibition, % at 5 µM; tRNA 2'-phosphotransferase TPT1 (Candida albicans SC5314); recombinant caTPT1, FP RNA substrate dephosphorylation; 300,000 tested, 0.81% active;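 active means inhibition above the mean of all tested compounds plus 3 SD, set per screening campaign, cut at about 24% in these data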;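 further: plate controls were DMSO alone for no effect and ferristatin control at 100 nM for full effect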
Rpn11 inh conf: Rpn11 (PSMD14) deubiquitinase inhibitors, confirmation, biochemical, fluorescence polarization, single concentration | shares compounds with Rpn11 inh | purified human 26S proteasome, Ub4-pepOG fluorescence polarization; proteasome pretreated with epoxomicin | inhibition, % at 20 µM | 1,900 tested, 29% active | AID 602318, 2012
MMP-2 inh: MMP-2 enzyme inhibition, confirmation, counter-screen for RPN11 inhibitor project, biochemical, fluorescence, single concentration; recombinant MMP-2, FRET peptide cleavage fluorescence; inhibition, % at 20 µM; 1,900 tested, 4% active; shares compounds with Rpn11 inh;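 further: human MMP-2 activated beforehand with APMA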
Thrombin FP: bovine thrombin protease inhibition, confirmation, counter-screen for Rpn11 inhibitor project, biochemical, fluorescence polarization, single concentration. shares compounds with Rpn11 inh. bovine thrombin cleavage of Ub4-pepOG. inhibition, % at 20 µM. 1,900 tested, 13% active. AID 602333, 2012;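 active means mean inhibition at least 40% at 20 µM, or signal 3 deviations below plate average, so some actives read negative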;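 further: plate controls were thrombin with DMSO for no effect and buffer wells lacking thrombin for full effect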
Target sequence (P00735 whole entry, looked up): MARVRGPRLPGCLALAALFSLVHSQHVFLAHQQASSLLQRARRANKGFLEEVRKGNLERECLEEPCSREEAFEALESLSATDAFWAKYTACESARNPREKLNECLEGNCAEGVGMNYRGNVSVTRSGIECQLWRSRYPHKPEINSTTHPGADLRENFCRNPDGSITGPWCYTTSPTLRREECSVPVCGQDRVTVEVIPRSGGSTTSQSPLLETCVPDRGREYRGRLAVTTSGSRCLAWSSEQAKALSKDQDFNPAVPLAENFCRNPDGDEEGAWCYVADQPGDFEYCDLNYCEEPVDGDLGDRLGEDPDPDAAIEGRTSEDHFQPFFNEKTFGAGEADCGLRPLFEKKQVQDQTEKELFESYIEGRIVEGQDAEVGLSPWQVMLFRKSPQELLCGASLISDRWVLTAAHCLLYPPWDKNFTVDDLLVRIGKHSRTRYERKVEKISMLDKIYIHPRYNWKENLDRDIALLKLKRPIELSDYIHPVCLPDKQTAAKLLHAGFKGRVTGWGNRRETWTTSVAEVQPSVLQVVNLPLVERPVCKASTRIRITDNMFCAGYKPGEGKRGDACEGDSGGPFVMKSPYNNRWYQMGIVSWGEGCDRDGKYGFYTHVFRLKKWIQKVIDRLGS
Numbers without * were called inactive. Unless noted, no stated cut-off is given here; in the data, active means inhibition above about 40%; inactive means the rest.

Screening CCOC(=O)C1CCN(Cc2nc3ccc([N+](=O)[O-])cc3c(=O)n2-c2ccc(OC)cc2OC)CC1 returned CSN deneddyl inh 0, IDE inh -1, HNF4A DNA FP -2, Rpn11 inh inactive, IDE cell activ 3 and TPT1 inh -3.
For O=C1N/C(=N/NC(=O)c2cccc3ccccc23)S/C1=C\c1ccccc1OCc1ccccc1 the results were CSN deneddyl inh 6, HNF4A DNA FP -11, Rpn11 inh active, IDE cell activ 1, Rpn11 inh conf 20, MMP-2 inh 21 and Thrombin FP 13.
Screening CC(=O)NCCC(=O)Nc1ccc(C(N)=O)cc1 returned CSN deneddyl inh -10, IDE inh -1, HNF4A DNA FP 2, Rpn11 inh inactive, IDE cell activ 2 and TPT1 inh 5.
For Cc1sc2nc(SCC(=O)c3cc(C)n(CC4CCCO4)c3C)n(C(C)C)c(=O)c2c1C (configuration not stated) the results were CSN deneddyl inh -3, IDE inh -2, HNF4A DNA FP 0, Rpn11 inh active, IDE cell activ 5, TPT1 inh 0, Rpn11 inh conf -6, MMP-2 inh 2 and Thrombin FP -3.
`Cc1nc2ccccc2c2oc(C(=O)N3CCC(N4CCCCC4)CC3)cc12` gave CSN deneddyl inh 16, IDE inh 0, HNF4A DNA FP 16, Rpn11 inh active, IDE cell activ 7, TPT1 inh 7, Rpn11 inh conf 18, MMP-2 inh -36 and Thrombin FP 2.
`O=C(CN1C(=O)S/C(=C\c2ccc(-c3cc(C(=O)O)ccc3Cl)o2)C1=O)Nc1ccc2c(c1)OCO2` gave CSN deneddyl inh 18, HNF4A DNA FP -53, Rpn11 inh active, IDE cell activ 1, Rpn11 inh conf 34, MMP-2 inh 4 and Thrombin FP 21.
`CCSC1=N/C(=C\c2cccc(F)c2)C(=O)S1` gave CSN deneddyl inh -5, IDE inh -4, HNF4A DNA FP 2, Rpn11 inh inactive, IDE cell activ 3 and TPT1 inh 2.
Screening CC(C)Cn1c(N)c(C(=O)COC(=O)c2cc(-c3ccco3)nc3ccccc23)c(=O)n(C)c1=O returned CSN deneddyl inh 32, IDE inh -5, HNF4A DNA FP 0, Rpn11 inh active, IDE cell activ -2, TPT1 inh 16, Rpn11 inh conf 4, MMP-2 inh -37 and Thrombin FP 10.
Cc1cc(OC(=O)c2ccc(Cl)cc2Cl)nc(C)n1 was read as CSN deneddyl inh -4, IDE inh -10, HNF4A DNA FP -2, Rpn11 inh active, IDE cell activ 1, TPT1 inh -1, Rpn11 inh conf -2, MMP-2 inh -46 and Thrombin FP 6.
For O=C(CCCN1C(=O)/C(=C/c2ccc3c(c2)OCO3)SC1=S)Nc1ccc(C(=O)O)cc1 the results were CSN deneddyl inh 11, IDE inh 2, HNF4A DNA FP 24, Rpn11 inh active, IDE cell activ -2, TPT1 inh 22, Rpn11 inh conf 52*, MMP-2 inh 6 and Thrombin FP 21.
For C[C@H](NC(=O)c1ccco1)C(=O)NC1CCCCCC1 the results were CSN deneddyl inh -2, IDE inh -3, HNF4A DNA FP 3, Rpn11 inh inactive and IDE cell activ 2.
`C=C(C)CSc1nnc(-c2cccc(Cl)c2)n1N` gave CSN deneddyl inh 2, IDE inh 4, HNF4A DNA FP 0, Rpn11 inh inactive, IDE cell activ 3 and TPT1 inh -1.
C=CCn1c(SCC(=O)Nc2ccc(-c3nc4ccc(C)cc4s3)cc2)nnc1-c1ccncc1 was read as CSN deneddyl inh -11, IDE inh -2, HNF4A DNA FP 36, Rpn11 inh active, IDE cell activ 0, TPT1 inh 0, Rpn11 inh conf 2, MMP-2 inh -5 and Thrombin FP 1.
For COc1ccc(S(=O)(=O)N2CCCC(C(=O)NCc3ccncc3)C2)cc1 (configuration not stated) the results were CSN deneddyl inh 5, IDE inh 3, HNF4A DNA FP 20, Rpn11 inh active, IDE cell activ 2, TPT1 inh -2, Rpn11 inh conf -12, MMP-2 inh 10 and Thrombin FP -19.
`Cc1cc(Br)cn2c(Cc3ccccc3C(F)(F)F)c(-c3cccc(Br)c3)nc12` gave CSN deneddyl inh -1 and HNF4A DNA FP -5.
Cc1cc(Br)ccc1SCC(=O)OCC(O)=C(C#N)c1nc2ccccc2[nH]1 was read as CSN deneddyl inh 18, HNF4A DNA FP 19, Rpn11 inh inactive and IDE cell activ 0.
For Cc1ccc(Cc2c(-c3ccco3)nc3c4ccccc4ccn23)cc1 the results were CSN deneddyl inh 22, HNF4A DNA FP 18, Rpn11 inh active, Rpn11 inh conf 35, MMP-2 inh 40* and Thrombin FP -8.
`O=C(CCCN1C(=O)/C(=C\c2cccs2)SC1=S)Nc1ccccn1` gave CSN deneddyl inh 6, IDE inh 0, HNF4A DNA FP 1, Rpn11 inh active, IDE cell activ 0, TPT1 inh 2, Rpn11 inh conf 5, MMP-2 inh -35 and Thrombin FP -8.
